Assay results published in ChEMBL document CHEMBL1629660, “Pharmacodynamics of tigecycline against phenotypically diverse Staphylococcus aureus isolates in a murine thigh model” (Antimicrob Agents Chemother, 2009).

Tests used:
[1] = fAUC/MIC in community acquired methicillin-resistant Staphylococcus aureus isolate 144-infected neutropenic ICR mouse at 80% effective exposure index; format: functional
Summary of the method: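 Single-dose serum PK in infected neutropenic mice (sc 6.25–50 mg/kg; HPLC; two-compartment fit; AUC by trapezoidal rule; lower doses simulated). Free fraction from ultrafiltration of spiked mouse serum, in triplicate. Free exposures divided by modal MIC and plotted against 24-h log10 CFU change with a sigmoidal Emax model; EI50, EI80 and stasis values read from the fitted curves.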

[2] = r2 for fT>MIC in community acquired methicillin-resistant Staphylococcus aureus isolate 147-infected neutropenic ICR mouse
[3] = r2 for fT>MIC in community acquired methicillin-resistant Staphylococcus aureus isolate 144-infected neutropenic ICR mouse
Staphylococcus aureus [4] = assay: Antimicrobial activity against community acquired methicillin-resistant Staphylococcus aureus isolate 156 infected in immunocompetent ICR mouse assessed as reduction in bacterial load at 12.5 […] after 24 hrs; format: functional
Summary of the method: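 Non-neutropenic ICR mice (no cyclophosphamide). Each thigh inoculated im with 0.1 ml of ~10^8 CFU/ml. Tigecycline given sc once daily at 1.56, 3.13, 6.25 or 12.5 mg/kg starting 2 h post-infection, 3 mice/group. Thighs harvested at 24 h, homogenized, plated on blood agar; log10 CFU change vs 0-h controls.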

Acinetobacter baumannii = assay: Antimicrobial activity against carbapenem-intermediate,-resistant Acinetobacter baumannii assessed as decrease in bacterial count at 0.8 times of MIC after 48 hrs by time kill analysis; format: functional
[5] = r2 of fCmax/MIC in hospital-acquired methicillin-resistant Staphylococcus aureus isolate 152-infected neutropenic ICR mouse
Staphylococcus aureus [6] = assay: Antimicrobial activity against hospital-acquired methicillin-resistant Staphylococcus aureus isolate 56 infected in neutropenic ICR mouse assessed as change in bacterial load after 24 hrs; format: functional
Summary of the method: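 Female ICR mice (~25 g) made neutropenic with cyclophosphamide 150 and 100 mg/kg ip, 4 and 1 days before infection. Each thigh inoculated im with 0.1 ml of ~10^7 CFU/ml from an overnight subculture. Tigecycline sc (0.2 ml) given 2 h later as single or multiple doses of 1.56–50 mg/kg, 1.56–400 mg/kg/day, 3 mice/group. Saline-injected controls. Thighs harvested at 24 h, homogenized in saline, plated on blood agar; log10 CFU change vs 0-h controls.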

[7] = r2 for fT>MIC in hospital-acquired methicillin-resistant Staphylococcus aureus isolate 56-infected neutropenic ICR mouse

SMILES: CN(C)c1cc(NC(=O)CNC(C)(C)C)c(O)c2c1C[C@H]1C[C@H]3[C@H](N(C)C)C(O)=C(C(N)=O)C(=O)[C@@]3(O)C(O)=C1C2=O [TIGECYCLINE]
- fAUC/MIC [1]: 3.2
- r2 [2]: 0.483%
- r2 [3]: 0.552%
- log10cfu (Staphylococcus aureus [4]): 1.6
- log10cfu (Acinetobacter baumannii): 3.5
- r2 [5]: 0.953
- log10CFU/ml (Staphylococcus aureus [6]): 2
- r2 [7]: 0.341%
